Experimental findings from ChEMBL document CHEMBL4513216, “Probing the Open Global Health Chemical Diversity Library for Multistage-Active Starting Points for Next-Generation Antimalarials” (ACS Infect Dis, 2020) are described below.

A short description of the data set: Toxicity liver stage against HepG2, at 10uM. It is filed as cell-based. Also noted: test concentration 10 uM, cell line HepG2-A16-CD81EGFP. Particulars: human, HepG2-A16-CD81EGFP cells; read-out: INHIBITION
Summed up: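 Uninfected HepG2-A16-CD81EGFP cells, 3 × 10^3 per well, 1536-well, plated on prespotted compound at 10 μM final, parasite-free screening media added to match infected plates; puromycin 10 μM positive, DMSO 0.5% negative; run in parallel with 48 h PbLuc assay at 37 °C, 5% CO2; viability by CellTiter-Glo luminescence, normalized to controls.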
As to `CN1C(=N)NC(=O)/C1=C\c1ccc(-c2ccc(F)cc2)o1`, the cytotoxicity at 10 µM worked out at 13.5%. On to `CCOc1ccccc1CNS(=O)(=O)c1ccc2c(c1)CCCC(=O)N2`, for which the cytotoxicity at 10 µM worked out at 7.89%. Take `CCCC(O)CN1CC(C)(C)CN(C(=O)c2ccccc2)CC1=O` (stereo not drawn): the cytotoxicity at 10 µM is -0.295%. Under `CNC(=O)CC1c2cccnc2C(=O)N1Cc1ccccc1` (stereo not drawn) stands -2.51%; under `COc1ccc(CN2CC(O)CN(C(=O)CC(C)C)CC2=O)cc1` (stereo not drawn), -0.634%. To `CCOc1ccc2[nH]c3c(N(C)CC4OCCO4)ncnc3c2c1` belongs 15.2%; to `O=C(Cc1cnc(-c2c(Cl)cccc2Cl)s1)N1CCOCC1`, 3.29%.

As to `COCCn1cnc2ccc(NC(=O)c3ccccn3)cc2c1=O`, the cytotoxicity at 10 µM is -6.81%.

Consider `COCCN1CCn2c(nc3cc(C(=O)NC(C)C)ccc32)C1`, for which the cytotoxicity at 10 µM was determined as 2.38%. To `CC(C)n1c(=O)c2sccc2n(CC(=O)Nc2cccc(Cl)c2)c1=O` belongs 8.93%. Under `O=C(CCn1nc(C(F)(F)F)c(Cl)c1C1CC1)NN1CCOCC1` stands 7.69%; under `Cc1ncc(C(=O)N2CCC(C(=O)NC3CCCC3)C2)c(C)n1` (stereo not drawn), 6.3%. `CN(C)CCNC(=O)CC1CCN(c2cccnn2)CC1`: the cytotoxicity at 10 µM came to 6.04%. Take `Cc1cc(C)n(C2CCN(S(=O)(=O)N3CCC(C)CC3)CC2)n1`: the cytotoxicity at 10 µM worked out at 6.36%. In the case of `CCCn1nccc1-c1nccnc1CC1CCN(C(C)=O)CC1`, the cytotoxicity at 10 µM was -6.15%. On to `c1cc(CCNc2ccc(CC3CCNC3)cn2)ccn1` (stereo not drawn), for which the cytotoxicity at 10 µM stood at 3.09%. In the case of `CCCc1cc(C(=O)N[C@@H]2CC[C@@H](N3CCOCC3)[C@@H]2O)no1`, the cytotoxicity at 10 µM is -3.59%. To `c1cncc(CN2CC(Cc3nccc4cc[nH]c34)C2)c1` belongs -2.26%; to `O=C(C1CCOCC1)N1CCOCC(Cc2ncccn2)C1` (stereo not drawn), 1.38%.

For the molecule `Clc1cccc(Cl)c1CN(CCCN1CCOCC1)Cc1cccnc1`, the cytotoxicity at 10 µM is -0.52%. For `O=S1(=O)NCC2(CCCN(Cc3ccccn3)C2)Oc2ncccc21` (stereo not drawn), the cytotoxicity at 10 µM amounted to 2.22%.

As for `Cc1ccc2c(c1)N(C(=O)c1cc[nH]c(=O)c1)CC(C)O2` (stereo not drawn), the cytotoxicity at 10 µM was 2.71%.

With `N#Cc1c(CN2CCCCC2Cn2cncn2)cn2ccccc12` (stereo not drawn), the cytotoxicity at 10 µM is 3.06%.

Consider `Cc1cc(CSCc2csc(CS(C)(=O)=O)n2)no1`, for which the cytotoxicity at 10 µM was -2.49%. As to `Cc1noc(NCc2cn(C)nc2-c2ccncc2)n1`, the cytotoxicity at 10 µM is -3.48%.

For the molecule `Cc1cc(NC(=O)C2CCN(c3nnc(C)c(C)c3C#N)CC2)no1`, the cytotoxicity at 10 µM is -4.11%.

With `Cc1nc(CN2CCN(S(=O)(=O)N3CCCCC3)CC2)oc1C`, the cytotoxicity at 10 µM stood at 3.64%. Under `CC(C)CCS(=O)(=O)CC(=O)N1CCCC1c1cnn(C)c1` (stereo not drawn) stands 0.528%.

With `Cc1cn2c(CN(C)C(=O)c3cccnc3O)c(C)nc2s1`, the cytotoxicity at 10 µM was -8.59%. Regarding `CC(Nc1ccc(CN2CCCC2=O)cc1)c1ccc(C#N)cc1` (stereo not drawn), the cytotoxicity at 10 µM came out at 6.29%. To `N#Cc1ccccc1OCCN1CCCC(c2noc(C3CC3)n2)C1` (stereo not drawn) belongs 5.87%; to `CCCc1nc(C)c(C(=O)NC2CCN(C3CC3)C2)s1` (stereo not drawn), -7.82%; to `CCn1cc(S(=O)(=O)NC(CO)Cc2c[nH]c3ccccc23)cn1` (stereo not drawn), 10.8%.

For `CCc1cc(NC(=O)C2CCCN(C(=O)NCC(C)C)C2)[nH]n1` (stereo not drawn), the cytotoxicity at 10 µM is -4.56%. For the molecule `COCCC(=O)Nc1nc2c(OC)cc(F)cc2s1`, the cytotoxicity at 10 µM was -0.327%. Under `c1cc(CN2CCOC3(CCCC3)C2)no1` stands -8.29%; under `COC(C)C(=O)NS(=O)(=O)c1ccc(F)c(C(F)(F)F)c1` (stereo not drawn), -4.04%.

`CCCc1noc(CS(=O)(=O)c2cccc(OC)c2)n1`: the cytotoxicity at 10 µM came out at 17.4%. Under `Cc1ccc(N2CCCC(N(C)Cc3cc(C)no3)C2)nn1` (stereo not drawn) stands 11.9%. As to `CS(=O)(=O)NCc1ncn2c1CN(C(=O)C1CCCO1)CCC2` (stereo not drawn), the cytotoxicity at 10 µM was -110%. Under `CCN1C[C@H]2N(c3ncccn3)CCC[C@@]2(C(=O)NCC2CC2)C1` stands -97.3%; under `CC(C)NC(=O)C1CN(C(=O)c2ccco2)CC12CCOCC2` (stereo not drawn), -0.516%; under `CS(=O)(=O)N1CCC2(CC1)CC(CC(=O)N1CCCC1)c1ccccc12` (stereo not drawn), -0.748%. Under `CCC(O)Cn1nc(CCSC)nc1-c1ccc2c(c1)OCCO2` (stereo not drawn) stands -0.268%; under `Cc1c(CN2CCCC(C(=O)CCc3ccccc3)C2)cc(C#N)n1C` (stereo not drawn), -5.76%; under `NCC1CCCN(c2nc(-c3ccccc3)nc3c2CCNCC3)C1` (stereo not drawn), -10.3%. Under `CC(C)Nc1cc(N2CCC(n3cc(CCO)nn3)CC2)ncn1` stands 16.3%. Take `c1cc(C2CCN(Cc3ccc4c(c3)OCO4)CC2)ccn1`: the cytotoxicity at 10 µM is -2.98%.

As for `CCc1cc(N(C)CCCO)n2nccc2n1`, the cytotoxicity at 10 µM turned out to be 1.77%. To `O=C(O)CNc1cc(-c2cc(C3CC3)ncn2)c2cc[nH]c2n1` belongs 7.69%; to `Cc1ccccc1-n1cc(C2=CCN(CCN3CCOCC3)CC2)cn1`, -5.06%. Turning to `COC(=O)CCC(=O)N(C/C=C/c1ccccc1)CCO`, the cytotoxicity at 10 µM is 3.28%. To `CN1CCC(N(CCc2ccccc2)Cc2noc(C3CC3)n2)CC1` belongs -3.49%; to `c1cnc2nc(C3CCNCC3)[nH]c2c1`, 9.57%; to `NC(=O)CN1CC2(CCC1=O)CCN(Cc1ccccc1F)CC2`, 1.81%.

With `COCc1nnc(C(=O)N(C)Cc2ccc(OC)cc2)o1`, the cytotoxicity at 10 µM is -0.164%. To `O=S1(=O)COCCN1Cc1ccc(F)c(C(F)(F)F)c1` belongs 7.52%.

On to `CN(Cc1ccon1)CC1CCOc2ccccc2C1` (stereo not drawn), for which the cytotoxicity at 10 µM is -6.95%. For `Cc1nc2c(c(N(C)C)n1)CCN(C(=O)c1sccc1S(N)(=O)=O)C2`, the cytotoxicity at 10 µM is -2.29%. To `CCOc1cc(C)nc(N2CCN(C(=O)c3cc(C)on3)CC2)n1` belongs -1.61%; to `Cc1ccc(C(=O)NS(=O)(=O)c2c(Cl)cccc2Cl)c(=O)[nH]1`, -0.855%; to `COc1c(C2CCCN2CC(=O)Nc2cccnc2)c(C)nn1C` (stereo not drawn), -2.39%. To `CC(NCc1c(C(C)C)nn(C)c1N1CCOCC1)C(=O)N(C)C` (stereo not drawn) belongs -10.7%.

As for `Cc1cc(CN2CCC(N(C)Cc3noc(C4CC4)n3)C2)on1` (stereo not drawn), the cytotoxicity at 10 µM turned out to be 1.54%. Under `CNc1nc(CNC(=O)Nc2ccccc2C(F)(F)F)cs1` stands -0.896%. Take `Cc1cccc(CN(C(=O)NCc2ccccn2)C2CC2)c1`: the cytotoxicity at 10 µM was -6.73%. To `COc1c(C2CCCN2C(=O)c2c(C)noc2C)c(C)nn1C` (stereo not drawn) belongs 0.471%; to `c1ccc(Cc2nnc(CN3CCOC(Cn4cccn4)C3)o2)cc1` (stereo not drawn), -8.48%.

For `COc1cc(Cl)ccc1C(=O)N1CCCC(n2nc(C)nc2C)C1` (stereo not drawn), the cytotoxicity at 10 µM is -5.8%.

On to `Cc1nc(CC(=O)N2CCCC2Cn2cccn2)cs1` (stereo not drawn), for which the cytotoxicity at 10 µM is -11.2%. As for `CCc1nc(C2CCCN2CC(=O)Nc2cc(C)nn2C)no1` (stereo not drawn), the cytotoxicity at 10 µM was -7.82%. `CNc1snc(C)c1C(=O)N1CCCC(n2nc(C)nc2C)C1` (stereo not drawn): the cytotoxicity at 10 µM was -7%. Under `Cc1cnn(CC2CN(c3ncnc4[nH]ccc34)CCO2)c1` (stereo not drawn) stands -1.91%.

In the case of `COc1ccccc1OCCNCCn1cccn1`, the cytotoxicity at 10 µM is -4.53%. To `Cc1cnn(CC(C)NCc2csc(-c3cccs3)n2)c1` (stereo not drawn) belongs -5.8%; to `CC(C)=CCN1CCOC(Cn2cccn2)C1` (stereo not drawn), 2.4%; to `CC(C)CN1CC(C(=O)NCc2cccnc2-n2cccn2)CC1=O` (stereo not drawn), -1.04%. As to `CCc1noc(CNCC2CCCN2c2cccnn2)n1` (stereo not drawn), the cytotoxicity at 10 µM was 2.11%. Take `Cc1nnc(C2Cc3ccccc3CN2Cc2c(C)noc2C)o1` (stereo not drawn): the cytotoxicity at 10 µM is -13.7%. Under `Cc1nnc(CN(C)CC2CCCN2c2cccnn2)o1` (stereo not drawn) stands -0.514%; under `Cc1cnn(C2CCCN(C(=O)c3sccc3C#N)C2)c1` (stereo not drawn), 0.736%; under `Cn1cc(NC(=O)N2CCC(CN3CCCC3)CC2)ccc1=O`, -11.5%. To `c1ncn(CC2CCCCN2Cc2noc(C3CC3)n2)n1` (stereo not drawn) belongs -0.935%. As to `O=C(Nc1ccccn1)C1=NN(c2ccccc2)C(=O)CN1`, the cytotoxicity at 10 µM is -1.53%. On to `CCc1c(C(=O)NC2CCS(=O)(=O)C2)cnn1-c1ccc(F)cc1` (stereo not drawn), for which the cytotoxicity at 10 µM was -6.31%. In the case of `N#Cc1ccc(OCCN2CCc3c(ncn3C3CC3)C2)cc1`, the cytotoxicity at 10 µM was -0.318%. To `CCc1nc(C2CCCN2C(=O)c2nc(C)n3ccccc23)no1` (stereo not drawn) belongs 1.85%; to `Cc1cc(C(=O)N2CCc3nnc(N(C)C)cc3C2)c(C)n1C1CC1`, 1.56%; to `Fc1ccc(OCCCN2CCOC(Cn3cncn3)C2)cc1` (stereo not drawn), -1.03%.

For the molecule `O=C(NCCNc1ncccn1)C1CC(=O)N(CC(F)(F)F)C1` (stereo not drawn), the cytotoxicity at 10 µM was -9.02%.

For `CC(C)C(=O)NCc1cccc(N2CCCCC2=O)c1`, the cytotoxicity at 10 µM is -1.73%. Under `CC(C)c1nn(C)c(N(C)C)c1CNCc1cccc2cccnc12` stands -11.2%; under `Cc1ccc(C(=O)N2C[C@@H]3CCN(c4cccnc4)C[C@@H]3C2)cn1`, -75.9%; under `Cn1ccnc1NC[C@@H]1CCC[C@@H]2CN(Cc3cccnc3)C[C@@H]21`, 5.55%. With `O=C(Cc1ccccc1)N1CCCC2(COCCN(CC3CC3)C2)C1` (stereo not drawn), the cytotoxicity at 10 µM was -1.03%. To `c1cnc(NCc2cncc3c2CCN(Cc2ccoc2)C3)nc1` belongs -70.9%; to `COCC1CN(c2ccncn2)Cc2cnn(CC3CCCC3)c21` (stereo not drawn), 4.83%. Regarding `CN1CC(=O)N(c2cccc(F)c2)CC12CCN(CC1CC1)C2` (stereo not drawn), the cytotoxicity at 10 µM stood at 2.26%.
